Screens (PubChem)
An excerpt weighted towards active compounds, which were near 0.3% of everything screened.
BasE inh = blocks the Acinetobacter baumannii siderophore enzyme BasE. purified BasE, fluorescence polarization binding displacement. AID 485350. actives 0.1% (n = 84,000). inhibition, % (concentration not given with the values); in the data active means inhibition above about 25%, passing the limit was not always enough;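 further: 0% = negative plate control signal and 100% = positive plate control signal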
KSHV LANA nucl = inhibitors of KSHV LANA binding to nucleosomes; FITC-LANA1-23 / chicken nucleosome fluorescence polarization; stronger effect = lower value; AID 720717; z-score (concentration not given with the values); actives 0.3% (n = 51,000);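 active means both repeat wells score below -2 in polarization z-score versus plate sample wells, excluding overly bright wells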
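Assay system: FITC-LANA peptide and chicken nucleosomes; input: 240 nM purified chicken nucleosomes (480 nM peptide binding sites), final; also added: 50 nM FITC-LANA1-23 probe; medium: TEN-BT buffer, pH 7.5; doses: pin-transferred compound, 100 nL; times: 10–45 min, room temperature; technique: fluorescence polarization; replication: duplicates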
* hit, by the source's call; / = no result given; ! = not confirmed by another sample.

SMILES	BasE inh	KSHV LANA nucl
CCOC(=O)c1sc2nc(C)nc(Cl)c2c1C	-20	/
CCCCNC(=O)CN1CCN(Cc2cccc(OCC)c2OC)CC1	0	/
Nc1ccc2c(c1)CCC2=O	2	0.82
CSc1nc2c3ccccc3n(C(C)=O)c2n1Cc1ccccc1	5	/
CN1CCC(NC(=O)CCCc2ccccc2)CC1	1	1.4
COc1ccc(CSC2=C(C#N)C(=O)NC3(CCCCC3)S2)cc1	39*	/
CSc1ccccc1S(=O)(=O)C(C)(C)C	0	1.1
Nn1c(NNC(=O)c2ccccc2)nnc(-c2cccs2)c1=O	2	/
COc1cccc(=O)c2c(C)oc(C)c12	12	-4.4*
CC(C)NC(=O)c1cc(C(=O)c2cc(Br)ccc2O)coc1=N	-3	/
N#CC(C(=O)Nc1ccc(Cl)c(Cl)c1)=C1Nc2ccccc2N1	1	0.55
CC1(C)C2CC=C(/C=N/NC(=O)c3cccc(S(=O)(=O)N4CCOCC4)c3)C1C2 (stereo not given)	1	/
O=C(O)C1=C(Nc2ccccc2)OCC1=O	1	/
CCCCN1C(=O)/C(=C\C(=O)NC(N)=O)c2ccccc21	2	/
CC1Cc2ccccc2N1C(=O)CN(Cc1ccco1)S(=O)(=O)/C=C/c1ccccc1 (stereo not given)	2	/
CCOC(=O)c1c(C)oc2c1c(C=NC1CCCC1)c(O)c1ccccc12	1	/
CN(C)c1ccc(C(=C2C=CC(=[N+](C)C)C=C2)c2ccc(N(C)C)cc2)cc1	2	-4.1*!
O=C(O)c1cc(-c2ccc(O)c(O)c2)nc2n[nH]c(-c3ccc(F)cc3)c12	41*	-0.27
CN(C)Cn1c(O)c(N=NC(=O)COc2ccc(Cl)cc2)c2ccccc21	3	-0.26
O=C(Cn1cnnn1)NC1CCCc2ccccc21 (stereo not given)	2	/
S=c1[nH]nc(CCCOc2ccc(Cl)cc2Cl)o1	3	1.1
O=S(=O)(Cc1cccc(C(F)(F)F)c1)N1CCCCC1	/	-0.34
CCNC(=O)c1ccc(-c2nc3ccccc3s2)s1	-1	/
O=C1CC(=O)c2ccc3c4c(ccc1c24)C(=O)CC3=O	27*	-0.28
CC1=C(C(=O)Nn2cnc3cccc(F)c3c2=N)Sc2ccccc2N1	36*	/
SMILES	BasE inh	KSHV LANA nucl
O=C(Nn1cnc2c(cnn2-c2ccccc2)c1=O)c1ccccc1	0	-2.1*
CC(=O)N/N=C/c1ccccc1	3	0.031
C=CCn1c(=S)[nH]c2ccccc21	4	/
C=CCN1C(=O)NC(=O)/C(=C\c2cn(Cc3ccccc3)c3ccccc23)C1=O	4	/
O=C1CCCC2=C1C(c1cccc(Br)c1)Nc1ccccc1N2 (stereo not given)	-2	/
C/C(Cn1nnc2ccccc21)=N/OC(=O)c1c(F)cccc1F	53*	0.5
CC(C)NC(=O)CCC1CCCCC1	1	/
O=C(CSc1nnc(CN2CCCCC2)o1)Nc1c(Cl)cc(Cl)cc1C(=O)O	1	/
COCCNC(=O)c1cc(Br)c(C)c(C)c1C	2	-2.4*
CCN(CC)C(=O)NCc1ccccn1	3	-0.21
O=C(NCCCO)Nc1ccc2nc(-c3ccco3)c(-c3ccco3)nc2c1	23	-3*
N#Cc1ccccc1Cn1cc(C=C2C(=O)NC(=O)NC2=O)c2ccccc21	5	-3.6*
CCCNC(=O)c1ccccc1NC(=O)c1ccccc1NS(C)(=O)=O	2	-1.2
CCN(C(=O)NC1(C(F)(F)F)Oc2ccc(Cl)cc2O1)C1CCCCC1 (stereo not given)	40*	-0.19
COC(=O)c1cc(NC(=O)C2CCCN(S(=O)(=O)N3CCC(C)CC3)C2)cc(C(=O)OC)c1 (stereo not given)	1	-1.5
CCOC(=O)N1CCN(C(=O)Cn2nc(CC)n3c(cc4sc(C)cc43)c2=O)CC1	0	-0.26
CCN(Cc1nc2ccccc2c(=O)[nH]1)Cc1nc2cc(C(F)(F)F)ccc2c(=O)[nH]1	-1	/
Nc1cc(N)nc(SCC(=O)N2CCCC2c2ccc3c(c2)OCCCO3)n1 (stereo not given)	1	/
Oc1cc(O)cc(/C=C/c2ccc(O)c(O)c2)c1	86*	-0.39
CC1(C)CC(N2N=C(N)CC2=O)CCO1 (stereo not given)	1	-1.6
CCOC(=O)COc1ccc2c(=O)c(-c3cscn3)coc2c1	-1	/
Oc1ccc(Cl)c2cccnc12	-1	-0.12
O=C1NC(=O)/C(=C\c2cn(Cc3ccccc3F)c3ccccc23)N1	2	/
COC(=O)c1ccc(Cn2cc(S(=O)(=O)N3CCCC3)ccc2=O)o1	1	/
N#Cc1cc2c(cc1C#N)N(Cc1ccccc1)CCN2Cc1ccccc1	-1	/
SMILES	BasE inh	KSHV LANA nucl
CCC(=O)Nc1cccc(C2=NN(C(C)=O)C(c3ccc(F)cc3)O2)c1 (stereo not given)	0	-1.1
COC(=O)c1sc2nc(-c3ccco3)cc(C(F)(F)F)c2c1N	3	-1.1
O=C1CCCC2=C1Sc1ccccc1N2	13	-2.7*
Nc1cccnc1Nc1ccccc1	24	-3.1*
O=C(CSc1n[nH]c(Cc2ccccc2)n1)NC1CCCCC1	2	-2.4*
CCOC(=O)C1=C(Nc2ccc(OC)cc2)OCC1=O	4	-2.1*
